By GI50 is commonly meant the concentration at which growth is held to half of that of the control. As usually defined, the LC50 is the concentration that kills 50% of the test population.

The structures appear in SMILES notation. Active and inactive are the calls of the source. The calls are words filed in the database; no cut-off is given here.

Among the data in ChEMBL document CHEMBL1158641, “Total synthesis of (+/-)-elegansidiol, (+/-)-farnesiferol B, and (+/-)-farnesiferol D” (2010) are GI50 and LC50 values, retold here.

The test system of one test is A549. Briefly: Cytotoxicity against human A549 cells after 48 hrs by SRB assay. The format is functional. In outline:
(§1)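 Compounds tested at […], triplicate wells, 48 h continuous exposure. SRB staining (0.4% in 1% acetic acid, 20 min RT), dye eluted with 10 mM trizma base, absorbance 540 nm (690 nm reference). GI50 from net-growth formula; experiments repeated three times.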

For a further test, the system named is SK-N-SH. Briefly: Cytotoxicity against human SK-N-SH cells after 48 hrs by SRB assay. The format is functional. In a few lines:
as §1
(In general: The SRB assay estimates cell density from bound dye.)

Turning to `C=C1CC[C@@H](O)C(C)(C)[C@@H]1CCC(C)=CCOc1ccc2ccc(=O)oc2c1` (mixture of isomers), in the test with A549 (A549, 48 h), the GI50 is 25 µM and the LC50 turned out to be 46 µM. In addition, in the test with SK-N-SH, the GI50 result is “inactive” and the LC50 result is “inactive”.

Turning to `C=C1CC[C@H](O)C(C)(C)[C@@H]1CCC(C)=CCOc1ccc2ccc(=O)oc2c1` (mixture of isomers), the GI50 entry with A549 and in the test on SK-N-SH was “inactive” each time. For the same molecule, the LC50 result in the test on A549 and with SK-N-SH was “inactive” each time.

For the molecule `C=C1CC[C@H](O)C(C)(C)[C@@H]1CC/C(C)=C/CO` (racemic), the GI50 entry in the test on A549 and in the test on SK-N-SH was “inactive” in each case. For the same molecule, the LC50 result with A549 and in the test on SK-N-SH was “inactive” each time.

Consider `COC(=O)Nc1nc2cc(C(=O)c3cccs3)ccc2[nH]1` [NOCODAZOLE], for which the GI50 with A549 (A549, 48 h) was 0.5 µM; with SK-N-SH, 0.65 µM.
